# According to ChEMBL document CHEMBL4270573, “Novel nicotinoyl pyrazoline derivates bearing N-methyl indole moiety as antitumor agents: Design, synthesis and evaluation” (Eur J Med Chem, 2018):
# Experiments:
# Mus musculus [1] = test: Toxicity in nude mouse xenografted with human HeLa cells assessed as edema in spleen at 10 to 20 mg/kg, ip after 14 days by hematoxylin and eosin staining based microscopic analysis; type: organism-based; settings: in vivo, 336 h
# Mus musculus [2] = test: Nephrotoxicity in nude mouse xenografted with human HeLa cells assessed as cellular inflammatory infiltration in kidney at 10 to 20 mg/kg, ip after 14 days by hematoxylin and eosin staining based microscopic analysis; type: toxicity, organism-based; settings: in vivo, 336 h
# Mus musculus [3] = test: Hepatotoxicity in nude mouse xenografted with human HeLa cells assessed as cellular inflammatory infiltration in liver at 10 to 20 mg/kg, ip after 14 days by hematoxylin and eosin staining based microscopic analysis; type: toxicity, organism-based; settings: in vivo, 336 h
# Outline: (§1)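 HeLa xenograft nude mice with tumours near 100 mm³, randomised to four groups of 28 mice in total. Dosing was intraperitoneal: vehicle, CA-4 10 mg/kg, or test compound at 10 or 20 mg/kg, continued for 14 days. Heart, liver, kidney and spleen were then H&E-stained and examined for inflammatory infiltration, edema, necrosis and cell morphology.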
# Mus musculus [4] = test: Hepatotoxicity in nude mouse xenografted with human HeLa cells assessed as edema in liver at 10 to 20 mg/kg, ip after 14 days by hematoxylin and eosin staining based microscopic analysis; type: toxicity, organism-based; settings: in vivo, 336 h; outline: as §1
# [5] = Inhibition of porcine brain tubulin polymerization measured over 30 mins; parameters: species or system Sus scrofa
# HeLa [6] = test: Cell cycle arrest in human HeLa cells assessed as accumulation at G2/M phase at 0.080 uM after 24 hrs by propidium iodide staining based flow cytometric analysis (reference value: 17.72%); type: functional
# Outline: (§2)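 HepG2 and HeLa cells were exposed to 0, 0.020, 0.040, 0.060, 0.080 or 0.10 µM for 6, 12 or 24 h. DNA content was stained with propidium iodide and analysed by flow cytometry to give the percentage of cells in G0/G1, S and G2/M phases; sub-G1 cells were also recorded.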
# Mus musculus [7] = test: Toxicity in nude mouse xenografted with human HeLa cells assessed as necrosis in spleen at 10 to 20 mg/kg, ip after 14 days by hematoxylin and eosin staining based microscopic analysis; type: organism-based; settings: in vivo, 336 h
# HeLa [8] = test: Cell cycle arrest in human HeLa cells assessed as accumulation at G2/M phase at 0.080 uM after 12 hrs by propidium iodide staining based flow cytometric analysis relative to control; type: functional; outline: as §2
# Mus musculus [9] = test: Hepatotoxicity in nude mouse xenografted with human HeLa cells assessed as necrosis in liver at 10 to 20 mg/kg, ip after 14 days by hematoxylin and eosin staining based microscopic analysis; type: toxicity, organism-based; settings: in vivo, 336 h; outline: as §1
# HepG2 [10] = test: Cell cycle arrest in human HepG2 cells assessed as accumulation at G0/G1 phase at 0.060 uM after 24 hrs by propidium iodide staining based flow cytometric analysis (reference value: 55.63%); type: functional; outline: as §2
# HeLa [11] = test: Induction of apoptosis in human HeLa cells assessed as viable cells at 0.080 uM after 24 hrs by Annexin V-FITC/propidium iodide staining based flow cytometric analysis (reference value: 88.6%); type: functional; settings: read-out: Activity
# Outline: (§3)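 HepG2 and HeLa cells were exposed to 0, 0.02, 0.040, 0.060, 0.080 and 0.10 µM for 6, 12 and 24 h. Cells were double-stained with Annexin V-FITC/PI and read by flow cytometry. Apoptotic rate was the percentage of FITC-positive cells, counting early plus late apoptotic.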
# HeLa [12] = test: Antitumor activity against human HeLa cells xenografted in nude mouse assessed as tumor volume at 10 mg/kg, ip after 14 days (reference value: 2292.17 mm3); type: functional
# HeLa [13] = test: Cell cycle arrest in human HeLa cells assessed as accumulation at G0/G1 phase at 0.080 uM after 24 hrs by propidium iodide staining based flow cytometric analysis (reference value: 66.26%); type: functional; outline: as §2
# HepG2 [14] = test: Induction of apoptosis in human HepG2 cells assessed as late apoptotic cells at 0.040 uM after 24 hrs by Annexin V-FITC/propidium iodide staining based flow cytometric analysis (reference value: 2.93%); type: functional; outline: as §3
# Mus musculus [15] = test: Toxicity in nude mouse xenografted with human HeLa cells assessed as ulceration at 10 to 20 mg/kg, ip after 14 days; type: organism-based; settings: in vivo, 336 h
# HeLa [16] = test: Induction of apoptosis in human HeLa cells assessed as viable cells at 0.020 uM after 24 hrs by Annexin V-FITC/propidium iodide staining based flow cytometric analysis (reference value: 88.6%); type: functional; settings: read-out: Activity; outline: as §3
# HepG2 [17] = test: Induction of apoptosis in human HepG2 cells assessed as necrotic cells at 0.10 uM after 24 hrs by Annexin V-FITC/propidium iodide staining based flow cytometric analysis (reference value: 0.270%); type: functional; outline: as §3
# Mus musculus [18] = test: Cardiotoxicity in nude mouse xenografted with human HeLa cells assessed as edema in heart at 10 to 20 mg/kg, ip after 14 days by hematoxylin and eosin staining based microscopic analysis; type: toxicity, organism-based; settings: in vivo, 336 h
# Outline: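 Excised tumours and heart, liver, kidney and spleen were H&E-stained and examined microscopically. Tumour scoring covered cell arrangement and necrosis. Organ scoring covered inflammatory infiltration, edema, necrosis and cell morphology.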
# Mus musculus [19] = test: Nephrotoxicity in nude mouse xenografted with human HeLa cells assessed as edema in kidney at 10 to 20 mg/kg, ip after 14 days by hematoxylin and eosin staining based microscopic analysis; type: toxicity, organism-based; settings: in vivo, 336 h
# HeLa [20] = test: Induction of apoptosis in human HeLa cells assessed as necrotic cells at 0.040 uM after 24 hrs by Annexin V-FITC/propidium iodide staining based flow cytometric analysis (reference value: 0.242%); type: functional; outline: as §3
# HeLa [21] = test: Antitumor activity against human HeLa cells xenografted in nude mouse assessed as tumor weight at 20 mg/kg, ip after 14 days (reference value: 1.54 g); type: functional
# HeLa [22] = test: Induction of apoptosis in human HeLa cells assessed as late apoptotic cells at 0.020 uM after 24 hrs by Annexin V-FITC/propidium iodide staining based flow cytometric analysis (reference value: 4.98%); type: functional; outline: as §3
# HepG2 [23] = test: Induction of apoptosis in human HepG2 cells assessed as viable cells at 0.060 uM after 24 hrs by Annexin V-FITC/propidium iodide staining based flow cytometric analysis (reference value: 94.5%); type: functional; settings: HepG2, 24 h, read-out: Activity; outline: as §3
# HepG2 [24] = test: Induction of apoptosis in human HepG2 cells assessed as early apoptotic cells at 0.040 uM after 24 hrs by Annexin V-FITC/propidium iodide staining based flow cytometric analysis (reference value: 2.31%); type: functional; outline: as §3
# HepG2 [25] = test: Induction of apoptosis in human HepG2 cells assessed as necrotic cells at 0.060 uM after 24 hrs by Annexin V-FITC/propidium iodide staining based flow cytometric analysis (reference value: 0.270%); type: functional; outline: as §3
# HepG2 [26] = test: Cell cycle arrest in human HepG2 cells assessed as accumulation at S phase at 0.040 uM after 24 hrs by propidium iodide staining based flow cytometric analysis (reference value: 20.40%); type: functional; outline: as §2
# [27] = Cytotoxicity against HEK293T cells assessed as reduction in cell viability after 48 hrs by MTT assay; type: cell-based, HEK-293T; settings: human
# HeLa [28] = test: Cell cycle arrest in human HeLa cells assessed as accumulation at G0/G1 phase at 0.040 uM after 24 hrs by propidium iodide staining based flow cytometric analysis (reference value: 66.26%); type: functional; outline: as §2
# HepG2 [29] = test: Induction of apoptosis in human HepG2 cells assessed as late apoptotic cells at 0.060 uM after 24 hrs by Annexin V-FITC/propidium iodide staining based flow cytometric analysis (reference value: 2.93%); type: functional; outline: as §3
smiles,measurement,setting,value
COc1cccc(C2=NN(C(=O)c3ccc(C)nc3)C(c3cn(C)c4ccc(OC)cc34)C2)c1 (centres undefined),Activity,Mus musculus [1],Non-Toxic
same,Activity,Mus musculus [2],Non-Toxic
same,Activity,Mus musculus [3],Non-Toxic
same,Activity,Mus musculus [4],Non-Toxic
same,IC50,[5],1600 nM
same,Activity,HeLa [6],71.2%
same,Activity,Mus musculus [7],Non-Toxic
same,Activity,HeLa [8],66.08%
same,Activity,Mus musculus [9],Non-Toxic
same,Activity,HepG2 [10],15.79%
same,viability at 0.08 µM,HeLa [11],61.8%
same,Activity,HeLa [12],1213.02 mm3
same,Activity,HeLa [13],5.36%
same,Activity,HepG2 [14],6.24%
same,Activity,Mus musculus [15],Non-Toxic
same,viability at 0.02 µM,HeLa [16],88.7%
same,Activity,HepG2 [17],2.46%
same,Activity,Mus musculus [18],Non-Toxic
same,Activity,Mus musculus [19],Non-Toxic
same,Activity,HeLa [20],0.512%
same,Activity,HeLa [21],0.53 g
same,Activity,HeLa [22],7.98%
same,viability at 0.06 µM,HepG2 [23],85.7%
same,Activity,HepG2 [24],7.34%
same,Activity,HepG2 [25],1.45%
same,Activity,HepG2 [26],21.59%
same,CC50 at 48 h,[27],> 300000 nM
same,Activity,HeLa [28],49.63%
same,Activity,HepG2 [29],4.9%
